Entries after “also recorded” stand apart in the source; their conditions may differ.
Assays:
ARRB2 = assay: 2% DSS colitis in Arrb2 cKO mice, overall; type: in vivo, mouse; conditions: Arrb2 cKO (gut epithelial) mice, vs AAV control mice
Summary of the method: (§1)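 Male Arrb2fl/fl or Gnaqfl/fl mice (7–8 weeks) were fasted overnight, anaesthetised, and given 100 μL AAV8-Vil-cre or AAV8-Vil-null (1E+11 vg/mL) by catheter 4 cm into the colon. One week later they received 2% DSS in drinking water for 7 days. Read-outs were body weight, DAI, colon length, H&E, serum IL-6/IL-1β ELISA, and colonic Il6/Tnf/Il1b/Tgfb1/Tjp1/Ocln mRNA.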

GALR2 [1] = assay: CRE-luc luciferase; type: cell-based; conditions: HEK293, GALR2, luciferase, 12 h
Summary of the method: (§2)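 HEK293 cells were transfected (Lipofectamine) with empty pcDNA3.1 or GALR plasmid (2 μg) plus CRE, NFAT-RE or SRE luciferase reporter. After 36 h, medium was replaced with serum-free medium containing test peptide, diluted in DMEM from a 1 mM water stock, for 12 h. Luciferase was read 48 h post-transfection. Technical triplicate; mean ± SD; 37 °C, 5% CO2.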

GALR3 [2] = assay: SRE-luc luciferase; type: cell-based; conditions: HEK293, GALR3, luciferase, 12 h
Summary of the method: as §2

hGALR2 = assay: G protein pathway activation, HEK293 luciferase; type: cell-based; conditions: human GALR2, vs cGAL53
Summary of the method: as §2

mGALR2 = assay: G protein pathway activation, HEK293 luciferase; type: cell-based; conditions: mouse GALR2, vs cGAL53
Summary of the method: as §2

GALR1 [3] = assay: SRE-luc luciferase; type: cell-based; conditions: HEK293, GALR1, luciferase, 12 h
Summary of the method: as §2

GALR2 [4] = assay: G protein versus β-arrestin2 signaling bias at GALR2; type: cell-based
colon transcriptome = assay: RNA-seq of colon tissue, DSS-induced colitis mice; type: in vivo; conditions: mouse colon
Summary of the method: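 Total RNA was extracted from mouse colon with Trizol, sequenced on BGIseq500 and mapped to the mouse genome. Data were analysed in R and reported as mean ± SEM.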

DSS-induced colitis = DSS-induced colitis in wild-type mice, overall therapeutic efficacy; type: in vivo, mouse; conditions: chicken and mouse colitis models, overall statement
GALR3 [5] = assay: NFAT-luc luciferase; type: cell-based; conditions: HEK293, GALR3, luciferase, 12 h
Summary of the method: as §2

GALR1 [6] = assay: CRE-luc luciferase; type: cell-based; conditions: HEK293, GALR1, luciferase, 12 h
Summary of the method: as §2

[7] = tested on: DSS-induced intestinal inflammation; type: in vivo, chicken
Summary of the method: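 Forty 21-day-old male yellow-feathered broilers were split into control, DSS and two peptide groups under 24 h light, with free food and water. DSS groups were gavaged with […] of 4% DSS daily from day 21 to 29. Treated birds got 100 μL of 50 μM peptide i.p. daily. TNF-α, IL-1β and IL-6 were measured by ELISA in jejunum/ileum homogenates (1:9 w/v ice-cold PBS, pH 7.4; 5000 × g, 10 min, 4 °C).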

mGALR2 mutants = assay: Tango β-arrestin2 recruitment, binding-site mutants; type: cell-based, mouse
GALR1 [8] = assay: NFAT-luc luciferase; type: cell-based; conditions: HEK293, GALR1, luciferase, 12 h
Summary of the method: as §2

GALR2 [9] = assay: NFAT-luc luciferase; type: cell-based; conditions: HEK293, GALR2, luciferase, 12 h
Summary of the method: as §2

GALR2 [10] = assay: SRE-luc luciferase; type: cell-based; conditions: HEK293, GALR2, luciferase, 12 h
Summary of the method: as §2

Gnaq = assay: 2% DSS colitis in Gnaq cKO mice, overall; type: in vivo, mouse; conditions: Gnaq cKO (gut epithelial) mice, vs AAV control mice
Summary of the method: as §1

Caco2 cells = assay: RT-qPCR cytokine expression, Caco2 cell inflammation model; type: cell-based, human; conditions: IL-1β + TNF-α
[11] = Tolerability of peptide alone in healthy male mice, overall; type: in vivo, mouse; conditions: daily i.p. for six consecutive days
Summary of the method: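 Healthy male mice received daily i.p. test peptide for six consecutive days alongside a saline-injected control group. Body weight, water intake, food intake and colon length were recorded.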

GALR3 [12] = assay: CRE-luc luciferase; type: cell-based; conditions: HEK293, GALR3, luciferase, 12 h
Summary of the method: as §2

GALR3 [13] = conditions: cited from earlier work
GALR1 [14] = conditions: cited from earlier work
TNBS-induced colitis = conditions: rat acute TNBS colitis; cited from earlier work
GALR2 [15] = conditions: cited from earlier work

GWTLNSAGYLLGPHAVDNHRSFNDKHGFT-NH2 [cGAL29]
therapeutic effects (weight loss, colon shortening, intestinal damage, inflammation) (ARRB2): significantly diminished; also recorded: negated the therapeutic effects | Gs (CRE-luc) activation (GALR2 [1]): more robust activation; also recorded: can activate | Gi (SRE-luc) activation (GALR3 [2]): can activate | activation of G protein pathways (hGALR2): more strongly than cGAL53 | activation of G protein pathways (mGALR2): more strongly than cGAL53 | Gi (SRE-luc) activation (GALR1 [3]): not GALR1 | bias at GALR2 (GALR2 [4]): G protein- | G protein activation / ARRB2 recruitment via GALR2 (GALR2 [4]; GALR2, overall statement): stronger activation of G protein signaling pathways via GALR2 | DSS-changed pathways (KEGG) (colon transcriptome): significantly modulated | expression levels of immune-related genes (colon transcriptome): significantly reduced | alleviation of colitis / intestinal inflammation, overall (DSS-induced colitis): alleviated intestinal inflammation symptoms in mouse colitis induced by DSS and TNBS | Gq (NFAT-luc) activation (GALR3 [5]): can activate | Gs (CRE-luc) activation (GALR1 [6]): not GALR1 | IBD-related symptoms in DSS-treated chickens ([7]; chicken, 4% DSS oral gavage, daily i.p. peptide): ameliorated IBD-related symptoms in chickens, manifested as reductions of body weight loss, intestinal bleeding points and tissue damage | expression of colonic inflammatory factors induced by DSS ([7]; chickens): reduced the expression of colonic inflammatory factors | β-arrestin2 recruitment after mutation of predicted unique binding sites (mGALR2 mutants): affected | Gq (NFAT-luc) activation (GALR1 [8]): not GALR1 | Gq (NFAT-luc) activation (GALR2 [9]): more robust activation; also recorded: can activate | Gi (SRE-luc) activation (GALR2 [10]): can activate | ability to alleviate weight loss, colon shortening, intestinal damage, inflammation (Gnaq): significantly reduced | concentration giving (similar) anti-inflammatory effect (Caco2 cells): 10 µM | expression of Il6, Il23 and Tgfb1 induced by IL-1β and TNF-α (Caco2 cells; RT-qPCR): reduced | body weight, water and food intake, colon length (tolerability) [11]: neither peptide affected body weight, water, and food intake, nor colon length, indicating good tolerability | Gs (CRE-luc) activation (GALR3 [12]): can activate

galanin: biologically active neuropeptide of 29/30 amino acids, cited literature
affinity (GALR3 [13]): lower affinity | affinity (GALR1 [14]): high affinity | severity of colonic damage and inflammatory responses (TNBS-induced colitis): decreases inflammatory responses; also recorded: reduce the severity of colonic damage and inflammatory responses | affinity (GALR2 [15]): high affinity

— article PMC12749109 (Nature Communications, 2025)
